FGF22 binding = shifts melting point of recombinant human FGF22 | recombinant FGF22 thermal shift, SYPRO orange fluorescence; percent of sucrose octasulfate shift, DMSO zero | activity (Tm shift, normalised), % at 9.99 µM | 340,000 tested, 1.5% active | AID 651658;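 active means mean Tm shift, scaled 0 neutral to 100 positive control, at about 1.3% or above, every replicate too, limit read from the data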
Target sequence (Q9HCT0 whole entry, looked up): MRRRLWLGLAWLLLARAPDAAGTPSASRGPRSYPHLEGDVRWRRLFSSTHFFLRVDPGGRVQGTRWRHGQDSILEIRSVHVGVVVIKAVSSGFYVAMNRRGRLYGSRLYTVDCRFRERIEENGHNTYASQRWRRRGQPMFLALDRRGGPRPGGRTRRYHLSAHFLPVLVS
PGC1a acetyl inh = lowers PGC1a acetylation signal in U2OS cells. AlphaScreen anti-acetyl-lysine; with virally co-expressed GCN5 acetyltransferase. inhibition, % at 15.6 µM. 350,000 tested, 0.17% active. AID 651687;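 active means every replicate shows inhibition of at least 40%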;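 further: 0% = neutral control wells and 100% = positive control wells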
PAX8 reporter = PAX8 transcriptional activity inhibition. AID 652154. inhibition, % at 12.6 µM. RMG-I TPO-luciferase reporter, SteadyGlo, 24 h. 360,000 tested, 1.2% active;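 active means mean replicate inhibition at least 60% with every replicate also reaching 60%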;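 further: luciferase light reporting Pax8 driven TPO promoter activity; plate controls were median of neutral control wells for no effect and mitoxantrone controls for full effect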
EWS-Fli inh = blocks EWS/Fli oncoprotein-driven transcription. 350,000 tested, 0.67% active. inhibition, % at 12.6 µM. AID 651661. A673 NR0B1-luciferase reporter, viability-normalised;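 active means mean inhibition of at least 50% after viability correction, with every replicate also passing that limit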;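 further: firefly luciferase signal divided by Alamar Blue viability fluorescence both relative to DMSO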
FN deposit inh = fibronectin deposition inhibition. inhibition, % at 12.6 µM. AID 743247. AH1F fibroblasts, Alexa488-fibronectin deposition fluorescence, overnight. 350,000 tested, 0.086% active;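 active means mean inhibition across replicates of 30% or more, regardless of how many single replicates reach that level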;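 further: positive control wells lacked labelled fibronectin entirely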
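Assay system: AH1F fibroblasts assembling fluorescent fibronectin matrix; Amount: 10000 AH1F cells per well; Buffer or medium: DMEM, 2% serum; Probe or stimulus: Alexa488-fibronectin, 24 nM final in well; Doses: single compound dose, delivered by pin transfer; Incubation: 1 h adhesion, overnight exposure; Measured by: fluorescence 485/525 nm; Read-out: fibronectin deposition inhibition.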
HIV Env fusion = HIV envelope-mediated fusion inhibition; 360,000 tested, 1.1% active; AID 651610; inhibition, % at 12.3 µM; HeLa-JRFL Env/CEM21 cell fusion, luciferase;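 active means mean replicate inhibition score of at least 50 and every replicate individually at or above 50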;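 further: 0% = plate neutral controls and 100% = maraviroc near 300 nM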
* = called active by the depositor; ? = inconclusive; . = no result shown; [ ] = dose if it differs, or a comment. Compounds with a hit are over-represented: about 3.1% of the library has one in this group of screens.

SMILES	FGF22 binding	PGC1a acetyl inh	PAX8 reporter	EWS-Fli inh	FN deposit inh	HIV Env fusion
C[C@H](CO)N1C[C@H](C)[C@@H](CN(C)S(=O)(=O)c2ccc(F)cc2)Oc2cc(C#Cc3ccc(F)cc3)ccc2S1(=O)=O	0	0	.	19	-4	-4[16.7 µM]
O=C(N[C@@H]1C=C[C@H](CC(=O)N2CCN(c3ccccc3)CC2)O[C@H]1CO)c1ccncc1	0	-11	-26	4	.	4[16.7 µM]
CC(=O)c1ccc(NC(=O)C(C)N(C)CC(=O)Nc2ccc(Cl)cc2)cc1 (stereo unspecified)	44*	.	12	-12	9	-18
Cc1ccc(S(=O)(=O)Nc2ccc3c(c2)C(=O)N([C@H](C)CO)C[C@H](C)[C@@H](CN(C)C(=O)NC(C)C)O3)cc1	.	-3	-16	-6	.	-5[16.7 µM]
NC(=O)c1cc(C(=O)c2cccc(Cl)c2Cl)c[nH]1	0	-17	4	-4	12	10
CCc1ccc([C@H]2[C@@H]3C(=O)C[C@@H]4C(=O)N(C5CCCCC5)C(=O)[C@@H]4[C@@H]3CN2S(=O)(=O)c2ccc(C)cc2)cc1	0	-25	8	-3	.	155*
CCN(C[C@H]1N[C@@](Cc2ccccc2)(C(=O)OC)[C@H]2C(=O)N(C)C(=O)[C@@H]12)C(=O)c1ccc(F)cc1	43*	.	2	1	-4	-10
COc1ccc(CN(C)C[C@@H]2Oc3c(NC(=O)NC4CCCCC4)cccc3C(=O)N([C@@H](C)CO)C[C@@H]2C)cc1	0	3	-1	1	-10	.
CCN1CCN(C(=O)/C=C/c2ccc(C(C)C)cc2)CC1	0	24	9	-3	-6	6
CC(C)NC(=O)N[C@H]1CC[C@H](CCNC(=O)C2CCCC2)O[C@@H]1CO	0	-2	-6	-4	6	4[16.7 µM]
CC(=O)CC1c2cc(F)ccc2C=C(c2ccsc2)N1c1ccc(C#Cc2cncn2C)cc1 (stereo unspecified)	1.8*	.	30	14	-13	-60
CCN(C[C@H]1[C@H](c2ccccc2)[C@@H](CO)N1S(C)(=O)=O)C(=O)C1CCCC1	0	1	4	-4	-6	.
C[C@H]1CN([C@@H](C)CO)C(=O)c2cc(-c3ccccc3)cnc2O[C@@H]1CN(C)Cc1cccnc1	0	4	.	-8	-15	1[16.7 µM]
Fc1cc(F)cc(NC(=S)NCCCN2CCOCC2)c1	43*	-2	-13	3	9	6
Cc1nc(SCc2nc3ccc(Cl)cc3[nH]2)c2oc3ccccc3c2n1	0	5	14	-23	-13	1
CNC[C@@H]1Oc2ccc(NC(=O)C3CC3)cc2C(=O)N([C@H](C)CO)C[C@H]1C	0	5	8	-1	.	8[16.7 µM]
Cc1ccc(C2=NNC(c3cccc(F)c3)S2)cc1 (stereo unspecified)	43	.	7	?	-2	-91
C[C@H]1CN([C@@H](C)CO)C(=O)c2cc(NC(=O)Nc3cccc4ccccc34)ccc2O[C@@H]1CN(C)S(=O)(=O)c1cn(C)cn1	0	1	.	-1	.	.
CN(C)CC(=O)Nc1ccc2c(c1)[C@@H]1C[C@H](CC(=O)NCc3ccccc3F)O[C@H](CO)[C@@H]1O2	0	3	-6	5	-8	39[16.7 µM]
OC(c1ccccc1)(c1ccccc1)C1CCN(CCCOc2ccc(-c3ccc(F)cc3F)cc2)CC1	0	.	59	31	4	63*
O=C(C[C@H]1C[C@@H]2c3cc(NS(=O)(=O)c4ccc(F)cc4)ccc3O[C@@H]2[C@H](CO)O1)NCc1ccc(Cl)cc1	0	-7	-13	-5	8	86*[16.7 µM]
CCCCN(C)c1c(C)nc2ccc(C(=O)N(CC)CCN(C)C)cn12	0	-1	82*	-13	15	63*
CC(=O)O[C@H]1[C@@H](O)[C@H](O)[C@H](Oc2c(O)c(C)c3c4c2[C@@H](C)CC[C@@H]4[C@@H](C)C[C@H]3C=C(C)C)O[C@H]1C	0	-3	64*	17	8	-9
O=C(CN1C(=O)c2ccccc2S1(=O)=O)c1ccc2c(c1)OCCO2	0	-7	105*	86*	6	84*

Bioassay records: PubChem BioAssay, Broad Institute
